In the library only some 4.9% were active in any assay of this set; here they are far more common.
STAT1 blocker = STAT1 signaling inhibitors, primary screen, cell-based, HTS, luciferase reporter; NIH 3T3 STAT1-luciferase reporter, IFN-gamma, luminescence; inhibition, % at 5.5 µM; 200,000 tested, 0.35% active; AID 920, 2007;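 active means inhibition above a set limit, the mean inhibition across all tested compounds plus 3 SD, cut at about 34% in these data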
STAT3 act-1 = IL-6 driven STAT3 reporter potentiators, primary screen, U3A cells, luciferase, luminescence, MLSCN library. IL-6 STAT3-luciferase reporter; 100% = signal with IL-6 EC80 alone. activation (% of control), % at 5.6 µM. 190,000 tested, 0.91% active. AID 871, 2007;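 active means activation above the screen-wide mean of compound activation plus 3 SD, cut at about 130% in these data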
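system = STAT3-luciferase reporter U3A cells | reagent = IL-6 stimulus at 33 ng/mL final | timing = 1 h compound pre-exposure, 6 h IL-6 stimulation, 37 °C | measured by = luminescence | evaluation = % activation versus median of IL-6-stimulated wells | control set = IL-6-only wells as 100% reference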
APP 5'UTR act = activators of APP 5'UTR luciferase reporter, primary screen, SH-SY5Y cells; AID 1276, 2008; 190,000 tested, 1% active; activation, % at 2 µM; SH-SY5Y APP 5'UTR luciferase reporter, luminescence; zero percent = DMSO vehicle wells;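 active means activation above a set limit, based on mean plus 3 SD of controls, cut at about 140% in these data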
NF-kB expr up = activators of NF-kB expression in neurons, primary screen, cell-based, HTS; human neuronal cells, NF-kB reporter expression; active compounds read high; AID 1239, 2008; fold change at 12.5 µM; 190,000 tested, 1.6% active; in the data active means fold change above about 3.3
STAT3 inh = IL-6 driven STAT3 reporter inhibitors, primary screen, U3A cells, luciferase, luminescence, MLSCN library; IL-6 STAT3-luciferase reporter; host cell line lacks STAT1; inhibition, % at 5.5 µM; 190,000 tested, 0.89% active; AID 862, 2007;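 active means inhibition above the mean inhibition across all screened compounds plus 3 SD, cut at about 44% in these data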
STAT1 act-1 = STAT1 signaling activators, primary screen, cell-based, HTS, luciferase reporter; 200,000 tested, 2.6% active; NIH 3T3 STAT1-luciferase reporter, IFN-gamma, luminescence; 100% = IFN-gamma alone, no compound; activation (% of control), % at 5.5 µM; AID 932, 2007;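 active means activation above the screen-wide mean activation plus 3 SD, cut at about 130% in these data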
STAT3 act-2 = STAT3 reporter potentiators, retest of hits, confirmation, U3A cells, luciferase, luminescence. potentiation (% of control), % at 5.7 µM. 1,200 tested, 64% active. IL-6 potentiation; U3A cells lack STAT1; 100 means same as IL-6 alone. shares compounds with STAT3 act-1;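 active means percent activation of the STAT3 luciferase reporter above a set limit taken from the earlier primary screen, cut at about 130% in these data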
NFkB act STAT3ct = NF-kB reporter activators in human cells, counter-screen for STAT3 activator project. shares compounds with STAT3 act-1. NF-kappaB reporter activation. activation (% of control), % at 5.7 µM. 1,200 tested, 11% active. AID 1309, 2008; in the data active means activation above about 120%;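 further: reporter induced by TNF-alpha stimulation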
STAT1 act-2 = STAT1 reporter activators, IFN-gamma induced, counter-screen for STAT3 activator project, cell-based, NIH 3T3, luciferase luminescence. shares compounds with STAT3 act-1. NIH 3T3 STAT1-luciferase reporter. activation (% of control), % at 5.7 µM. 1,200 tested, 13% active. AID 1318, 2008;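 active means activation above the solvent-only control well mean plus 3 SD, set per screening run, cut at about 120% in these data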
Hits are given with their value; 0 = inactive; - = no result given.

SMILES | STAT1 blocker | STAT3 act-1 | APP 5'UTR act | NF-kB expr up | STAT3 inh | STAT1 act-1 | STAT3 act-2 | NFkB act STAT3ct | STAT1 act-2
O=C(CN1CCOCC1)NN=C1CCCCCCCCCCC1 | 0 | 0 | 0 | 0 | 0 | 0 | - | - | -
CC12CCC(C/C1=N/NC(=O)Nc1ccccc1)C2(C)C (stereo not drawn) | 0 | 0 | 0 | 0 | 0 | 0 | - | - | -
c1ccc(-c2csc(Nc3cccnc3)n2)nc1 | 0 | 0 | 0 | 0 | 0 | 0 | - | - | -
C(=N\N(c1ccccc1)c1ccccc1)/c1ccc2c(c1)OCO2 | 0 | 0 | 0 | 0 | 0 | 0 | - | - | -
O=C(CSc1ccc(-c2ccncc2)nn1)c1ccccc1 | 0 | 0 | 0 | 0 | 0 | 0 | - | - | -
O=C(Nc1cccc(F)c1)c1c(O)c2cccc3c2n(c1=O)CCC3 | 0 | 142 | 0 | 0 | 0 | 0 | 143 | 0 | 0
Cc1ccc(-c2cc(-c3cccs3)[nH]n2)c(O)c1 | 0 | 164 | 0 | 8.1 | 0 | 0 | 140 | 127 | 0
O=C(NCCCN1CCCC1=O)c1ccc(Cl)c(Cl)c1 | 0 | 0 | 0 | 0 | 0 | 0 | - | - | -
Cc1ccc2cc(C#N)c(N3CCCC3)nc2c1C | 0 | 140.1 | 0 | 0 | 0 | 0 | 136.8 | 0 | 132.5
O=C(c1cc2ccccc2c(=O)o1)N1CCCCCC1 | 0 | 0 | 0 | 0 | 0 | 0 | - | - | -
Cc1ccc(/C=N/NC(=O)C(C)Oc2ccccc2[N+](=O)[O-])s1 (stereo not drawn) | 0 | 0 | 0 | 0 | 0 | 0 | - | - | -
O=C(COC(=O)c1cc[n+]([O-])cc1)Nc1ccc(F)c([N+](=O)[O-])c1 | 0 | 0 | 0 | 0 | 0 | 0 | - | - | -
Cc1nc(/N=C(\N)NC(=O)c2ccccc2)nc2ccccc12 | 0 | 177 | 0 | 0 | 0 | 0 | 168 | 121 | 0
Cn1ncc2c1ncn1nc(COc3ccc4ccccc4c3)nc21 | 0 | 0 | 0 | 0 | 0 | 0 | - | - | -
c1ccc2c(-c3nc4ncccc4o3)cccc2c1 | 0 | 140.8 | 0 | 0 | 0 | 0 | 0 | 0 | 0
c1ccc2sc(Sc3ncnc4sccc34)nc2c1 | 0 | 151.5 | 0 | 0 | 0 | 0 | 159.3 | 0 | 0
CC(=O)Nc1ccc(NC(=O)c2ccc(CSc3ccccc3)o2)cc1 | 0 | 144 | 0 | 0 | 0 | 0 | 0 | 0 | 0
O=C1Cn2c(nc3ccccc32)N1c1cccc(C(F)(F)F)c1 | 0 | 136.2 | 0 | 0 | 0 | 0 | 0 | 0 | 0
COc1ccc(C(=O)Nc2nnc(CCS(=O)(=O)c3ccc(C)cc3)s2)cc1 | 0 | 0 | 0 | 0 | 0 | 0 | - | - | -
O=C1/C(=C/c2ccccc2)CCCc2ccccc21 | 0 | 0 | 0 | 0 | 0 | 0 | - | - | -
CC1S/C(=C(\C#N)C(=O)NCc2ccco2)N(Cc2ccco2)C1=O (stereo not drawn) | 0 | 142 | 0 | 0 | 0 | 0 | 0 | 0 | 0
CCS(=O)(=O)n1nc(-c2ccccc2)cc1N | 0 | 0 | 0 | 0 | 0 | 0 | - | - | -
CCSc1nc2ccccc2[nH]1 | 0 | 0 | 0 | 0 | 0 | 0 | - | - | -
Cn1c(=O)c2c(c3ccccc31)OC(=O)CC2c1cccnc1 (stereo not drawn) | 0 | 137 | 0 | 0 | 0 | 0 | 0 | 0 | 0
CC(=O)c1c(-c2ccc(C)cc2)nc2c3ccccc3ccn12 | 0 | 142 | 0 | 0 | 0 | 0 | 143 | 0 | 0
SMILES | STAT1 blocker | STAT3 act-1 | APP 5'UTR act | NF-kB expr up | STAT3 inh | STAT1 act-1 | STAT3 act-2 | NFkB act STAT3ct | STAT1 act-2
CC1=C([N+](=O)[O-])C(c2cccc(Br)c2)C2=C(N1)c1ccccc1C2=O (stereo not drawn) | 0 | 175 | 0 | 4.5 | 0 | 0 | 149 | 149 | 0
Cc1cccc(NC(=O)CSc2nc3c([nH]c4ccccc43)c(=O)n2C)c1 | 0 | 146.5 | 0 | 0 | 0 | 0 | 135.0 | 0 | 0
CC1CCC(NC(=O)C2CC(=O)N(c3ccc4c(c3)OCCO4)C2)CC1 (stereo not drawn) | 0 | 0 | 0 | 0 | 0 | 0 | - | - | -
CC(=O)Nc1ccc(NC(=O)c2nc(-c3ccccc3)oc2C)cc1 | 0 | 0 | 0 | 0 | 0 | 0 | - | - | -
CC(C)C1NC(=S)N(Cc2ccccc2)C1=O (stereo not drawn) | 0 | 142 | 0 | 0 | 0 | 0 | 0 | 0 | 0
Cc1ccccc1S(=O)(=O)Nc1nc2ccccc2nc1N1CCc2ccccc2C1 | 0 | 136.4 | 0 | 0 | 0 | 0 | 134.7 | 0 | 0
Cc1ccc(S(=O)(=O)Nc2ccccn2)cc1[N+](=O)[O-] | 0 | 0 | 0 | 0 | 0 | 0 | - | - | -
COC(=O)C(C)N(c1ccc(OC)cc1)S(C)(=O)=O (stereo not drawn) | 0 | 0 | 0 | 0 | 0 | 0 | - | - | -
O=C(Nc1cccnc1Cl)c1cc(-c2ccco2)on1 | 0 | 0 | 0 | 0 | 0 | 0 | - | - | -
Cc1ccc2cccc(N=Cc3c(C)[nH]n(-c4ccccc4)c3=O)c2n1 | 0 | 137 | 0 | 0 | 0 | 0 | 135 | 0 | 0
N#C/C(=C(/O)COC(=O)CCc1ccc(S(=O)(=O)N2CCOCC2)cc1)c1nc2ccccc2[nH]1 | 0 | 149 | 0 | 0 | 0 | 0 | 144 | 0 | 0
CCCc1cc2c(=O)c(-c3nc4ccccc4s3)c(COCC(=O)O)oc2cc1O | 0 | 151.2 | 0 | 0 | 0 | 0 | 146.5 | 0 | 0
CNC(=S)NNC(=O)Cc1ccc(OC)c(OC)c1 | 0 | 0 | 0 | 0 | 0 | 0 | - | - | -
Cc1ccc(C(C[N+](=O)[O-])c2c(-c3ccccc3O)[nH][nH]c2=O)cc1 (stereo not drawn) | 0 | 0 | 0 | 0 | 0 | 0 | - | - | -
O=C(CNc1cccc2ccccc12)N/N=C/c1ccc(OC(=O)/C=C/c2ccco2)cc1 | 0 | 156.3 | 0 | 0 | 0 | 0 | 0 | 0 | 0
Cc1ccc(S(=O)(=O)Nc2ccc(NC(=O)c3c(F)c(F)c(F)c(F)c3F)cc2)cc1 | 0 | 0 | 0 | 0 | 0 | 0 | - | - | -
O=C(COC(=O)CCc1c[nH]c2ccccc12)NC(c1ccccc1)c1ccccc1 | 0 | 0 | 0 | 0 | 0 | 0 | - | - | -
Cc1noc(C)c1S(=O)(=O)N(CC(=O)N1CCn2c1nc1ccccc12)c1ccc(C(C)C)cc1 | 0 | 149 | 0 | 0 | 0 | 0 | 138 | 0 | 0
